Many of the other results were omitted from the sample, so hits are more common in it than they were.
E-sel inducer: E-selectin induction on HUVECs. P16581. HUVEC E-selectin immunofluorescence imaging; normalized: neutral wells 0, TNF-alpha wells 100. activation, % at 7.58 µM. 260,000 compounds, 0.37% hits. AID 686992;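 active = mean E-selectin-positive cell signal at least 10% of the positive control, reached in at least 60% of replicates, without over 20% cell loss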
Target sequence (P16581 whole entry, looked up): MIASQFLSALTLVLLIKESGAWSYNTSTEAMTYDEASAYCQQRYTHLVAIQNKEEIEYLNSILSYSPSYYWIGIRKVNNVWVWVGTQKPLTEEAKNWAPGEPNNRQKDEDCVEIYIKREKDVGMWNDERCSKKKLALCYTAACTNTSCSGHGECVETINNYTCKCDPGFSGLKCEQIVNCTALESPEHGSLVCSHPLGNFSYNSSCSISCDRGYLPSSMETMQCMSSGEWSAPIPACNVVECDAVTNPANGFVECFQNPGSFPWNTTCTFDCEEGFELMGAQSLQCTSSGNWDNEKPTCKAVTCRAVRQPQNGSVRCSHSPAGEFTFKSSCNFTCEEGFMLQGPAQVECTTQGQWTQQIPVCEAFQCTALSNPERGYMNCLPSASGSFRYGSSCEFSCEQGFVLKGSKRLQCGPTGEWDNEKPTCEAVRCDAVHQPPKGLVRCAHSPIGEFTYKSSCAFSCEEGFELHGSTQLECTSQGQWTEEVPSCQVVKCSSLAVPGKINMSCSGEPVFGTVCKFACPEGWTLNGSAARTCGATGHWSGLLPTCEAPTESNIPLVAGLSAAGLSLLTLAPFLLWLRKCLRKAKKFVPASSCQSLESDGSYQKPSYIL
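System: HUVEC / Compound: single concentration / Signal: immunofluorescence imaging / Read-out: percent E-selectin-positive cells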
An asterisk follows results filed as active; ! = repeats disagree.

SMILES	E-sel inducer
CCCc1cn(CC[C@H]2CC[C@@H](NC(=O)Nc3ccc4c(c3)OCO4)[C@@H](CO)O2)nn1	-0.1
COc1ccc(-c2nc(N)nc(C(F)(F)F)c2-c2ccccc2OC)c(O)c1	0.0
N#C/C(=N\Nc1ccc(Cl)cc1)C(=O)c1ccsc1	0.0
Cc1ccc(NS(=O)(=O)c2c(C)[nH]c(C)c2C(=O)N2CCCC2)cc1Cl	0.1
CC(C)NC(=O)N(C)C[C@H]1Oc2ccc(NC(=O)CCC(F)(F)F)cc2CC(=O)N([C@H](C)CO)C[C@@H]1C	42.7*
O=C(C1CCCC1)N1[C@@H](CO)[C@@H]2c3ccccc3NC[C@@H]21	0.1
CNC[C@H]1Oc2cc(C#CC3(O)CCCC3)ccc2S(=O)(=O)N([C@H](C)CO)C[C@H]1C	0.1
C[C@@H]1CN([C@@H](C)CO)C(=O)Cc2cc(NC(=O)Nc3ccc(F)cc3)ccc2O[C@@H]1CN(C)S(=O)(=O)c1cn(C)cn1	72.5*
C[C@@H]1CN([C@@H](C)CO)C(=O)Cc2cc(NC(=O)Nc3ccc4c(c3)OCO4)ccc2O[C@H]1CN(C)C	384.1*
COc1ccc(NC(=O)N(C)C[C@@H]2OCCCC[C@@H](C)Oc3ccc(NC(=O)Nc4ccccc4)cc3C(=O)N([C@H](C)CO)C[C@@H]2C)cc1	0.2
CC(C)NC(=O)Nc1ccc2c(c1)CC(=O)N([C@@H](C)CO)C[C@@H](C)[C@H](CN(C)Cc1ccc(Cl)c(Cl)c1)O2	21.9
CC(C)Sc1nc2c(cnn2-c2ccc(F)cc2)c(=O)[nH]1	-0.1
COC(=O)C[C@H]1CC[C@@H]2[C@H](COc3ccc(NS(=O)(=O)c4ccccc4Cl)cc3C(=O)N2C)O1	0.0
COc1ccc(S(=O)(=O)N(C)C[C@H]2Oc3ccc(NS(=O)(=O)c4c(C)noc4C)cc3C(=O)N([C@@H](C)CO)C[C@@H]2C)cc1	20.0
C[C@@H]1CN([C@H](C)CO)C(=O)c2cccc(NC(=O)c3ccc(-c4nccs4)cc3)c2O[C@H]1CN(C)CC1CC1	-0.1
C[C@@H]1CN([C@H](C)CO)C(=O)c2cccc(NS(=O)(=O)c3cn(C)cn3)c2O[C@@H]1CN(C)Cc1ccc(Cl)c(Cl)c1	66.8*
CNC(=O)C[C@@H]1CC[C@@H]2[C@@H](COc3ccc(NS(=O)(=O)c4ccc(F)cc4)cc3C(=O)N2C)O1	0.2
N#C[C@H]1[C@@H](c2ccccc2-c2ccc(F)cc2)[C@@H](CO)N1c1ncc(-c2ccccc2)s1	-0.1
C[C@@H]1CN([C@H](C)CO)C(=O)Cc2cc(NC(=O)CCC(F)(F)F)ccc2O[C@@H]1CN(C)C(=O)NC1CCCCC1	0.3
Cc1c(C(=O)NCc2ccco2)oc2c(F)cccc12	0.1
C[C@@H]1CN([C@H](C)CO)C(=O)c2cc(NS(=O)(=O)c3ccccc3)ccc2O[C@H]1CN(C)S(C)(=O)=O	-0.2
Cc1ccc(C(C(=O)NC2CCCCC2)N(C(=O)c2csnn2)C2CC2)cc1 (configuration not stated)	1.1
CO[C@@H]1CC[C@H]2CCN(C)C(=O)C[C@H](c3ccccc3)CN(C)C(=O)c3cc(C#N)ccc3OC[C@H]1O2	0.1
Cc1ccc(-c2ccc([C@@H]3[C@H]4CN(C(=O)c5ccncc5)CC(=O)N4[C@H]3CO)cc2)cc1	0.1
Cn1c(N)c(C(=O)COC(=O)CCc2ccccc2)c(=O)n(C)c1=O	107.0*
SMILES	E-sel inducer
COc1ccc(S(=O)(=O)N(C)C[C@@H]2Oc3ccc(NC(=O)Nc4ccc5c(c4)OCO5)cc3CC(=O)N([C@@H](C)CO)C[C@@H]2C)cc1	-13.1
CCCC(=O)Nc1ccc2c(c1)C(=O)N(C)C[C@@H](OC)[C@H](C)CN(C(=O)c1ccccc1F)[C@@H](C)CO2	-0.1
COc1ccc(S(=O)(=O)N(C)C[C@H]2Oc3ccc(NC(=O)Nc4ccc5c(c4)OCO5)cc3CC(=O)N([C@@H](C)CO)C[C@H]2C)cc1	79.3*
C[C@H](CO)N1C[C@H](C)[C@@H](CN(C)C(=O)NC2CCCCC2)Oc2ccc(NC(=O)C3CCCCC3)cc2CC1=O	-5.4
C[C@@H](NC(=O)[C@H]1[C@H](CO)[C@H]2Cn3c(cccc3=O)[C@@H]1N2C(=O)C1CCCC1)c1ccccc1	-0.1
C[C@H](CO)N1C[C@H](C)[C@H](CN(C)Cc2ccccc2)Oc2ncc(C#CCN(C)C)cc2C1=O	0.2
Cc1cc(C)c2sc(NNC(=O)C3COc4ccccc4O3)nc2c1 (configuration not stated)	83.3*
O=C(Nc1nnc(SCc2ccc(F)cc2)s1)c1cnccn1	0.8
CCN1[C@H](C(=O)OC)[C@@H](CO)[C@@H]2Cn3c(ccc(-c4cccc(OC)c4)c3=O)[C@@H]21	0.1
O=C1/C(=C/c2cccs2)SC(=S)N1c1cccc(O)c1	51.7*
COc1ccc(/C=C/C(=O)O)cc1COc1cccc(C)c1	0.3
CN(C)C(=O)c1cccc(-c2ccc([C@@H]3[C@H](CO)N4C(=O)CN(C(=O)C5CCCC5)C[C@@H]34)cc2)c1	-0.7
O=C(c1cc2c(c(-c3cccc(Br)c3)n1)[C@@H](CCO)NC2)N1CCCCC1	131.8*
CC(C)NC(=O)N(C)C[C@@H]1Oc2ccc(NC(=O)CCC(F)(F)F)cc2CC(=O)N([C@@H](C)CO)C[C@@H]1C	24.6
CC(C)NC(=O)N(C)C[C@H]1Oc2ccc(NC(=O)CCN3CCOCC3)cc2C(=O)N([C@H](C)CO)C[C@H]1C	25.5
O=C(CCN1CCCCC1)N[C@@H]1C=C[C@H](CC(=O)N2CCC(Cc3ccccc3)CC2)O[C@@H]1CO	-0.9
c1ccc(-c2csc(NC3=NCCCCC3)n2)cc1	-0.2
NC(=O)C1CCN(c2nc(-c3cccc(Cl)c3)cs2)CC1	0.0
C[C@@H]1CCCCO[C@H](CN(C)CC2CCCCC2)[C@H](C)CN([C@H](C)CO)C(=O)c2cc(NS(=O)(=O)c3ccccc3)ccc2O1	0.0
O=C(CSc1nncs1)NCc1ccc(F)cc1	0.2
COc1ccc(S(=O)(=O)Nc2cccc3c2O[C@H](CN(C)S(=O)(=O)c2cccs2)[C@H](C)CN([C@H](C)CO)C3=O)cc1	-4.8
COc1ccc(NC2CCCN(C(=O)c3csc(C(C)C)n3)C2)cc1OC (configuration not stated)	78.6*
C[C@@H]1CN([C@H](C)CO)C(=O)c2cc(NC(=O)Nc3ccc(C(F)(F)F)cc3)ccc2O[C@@H](C)CCCCO[C@H]1CN(C)C(=O)C1CCCCC1	5.5
O=C1Nc2ccccc2C1(O)Cc1ccccn1 (configuration not stated)	-0.2
CCn1c(=O)c2cc(C(=O)NCCCOC)sc2c2ccccc21	53.2*
SMILES	E-sel inducer
CCn1c(=O)c2cc(C(=O)NCCC(C)C)sc2c2ccccc21	1.1
C[C@H]1CN([C@@H](C)CO)C(=O)c2cccc(NS(=O)(=O)c3cn(C)cn3)c2O[C@H]1CN(C)Cc1ccc(Cl)c(Cl)c1	-1.9
COc1ccc(NC(=O)N(C)C[C@H]2Oc3ccc(NS(=O)(=O)c4cn(C)cn4)cc3CC(=O)N([C@@H](C)CO)C[C@@H]2C)cc1	-5.7
O=C(COc1ccccc1Cl)NCCCNC(=O)c1cnccn1	0.0
COc1ccc(S(=O)(=O)N(C)C[C@@H]2Oc3ccc(NS(=O)(=O)c4c(C)noc4C)cc3C(=O)N([C@H](C)CO)C[C@H]2C)cc1	-6.4
CC=Cc1ccc2n(c1=O)C[C@@H]1[C@@H](CO)[C@H](C(=O)NCCc3ccncc3)[C@H]2N1CCc1ccccc1 (mixture of isomers)	0.2
CO[C@H]1CN(C)C(=O)c2ccc(NS(=O)(=O)c3cn(C)cn3)cc2OC[C@@H](C)NC[C@H]1C	-0.1
